Source: ChEMBL document CHEMBL4002606, “Discovery of FZU-03,010 as a self-assembling anticancer amphiphile for acute myeloid leukemia” (Bioorg Med Chem Lett, 2017)

How the values were obtained:
HL-60 [1] = test: Induction of apoptosis in human HL60 cells assessed as early apoptotic cells at 2 uM after 24 hrs by Annexin V-PE/7AAD staining based flow cytometry (reference value: 4.42%); format: functional
HL-60 [2] = test: Induction of apoptosis in human HL60 cells assessed as live cells at 2 uM after 24 hrs by Annexin V-PE/7AAD staining based flow cytometry (reference value: 90.9%); format: functional
HL-60 [3] = test: Growth inhibition of human HL60 cells at 20 uM after 48 hrs by MTT assay relative to control; format: functional; conditions: HL-60, 48 h, read-out: GI
[4] = Stability of the compound in DMSO/deionized water post nanoparticle formation after 3 weeks; format: physicochemical; conditions: 504 h
HL-60 [5] = test: Growth inhibition of human HL60 cells at 0.63 uM after 48 hrs by MTT assay relative to control; format: functional; conditions: HL-60, 48 h, read-out: GI
HL-60 [6] = test: Induction of apoptosis in human HL60 cells assessed as late apoptotic cells at 2 uM after 24 hrs by Annexin V-PE/7AAD staining based flow cytometry (reference value: 3.64%); format: functional
HL-60 [7] = test: Growth inhibition of human HL60 cells at 1.25 uM after 48 hrs by MTT assay relative to control; format: functional; conditions: HL-60, 48 h, read-out: GI
HL-60 [8] = test: Growth inhibition of human HL60 cells at 2.5 uM after 48 hrs by MTT assay relative to control; format: functional; conditions: HL-60, 48 h, read-out: GI
HL-60 [9] = test: Growth inhibition of human HL60 cells at 5 uM after 48 hrs by MTT assay relative to control; format: functional; conditions: HL-60, 48 h, read-out: GI
HL-60 [10] = test: Induction of apoptosis in human HL60 cells assessed as necrotic cells at 2 uM after 24 hrs by Annexin V-PE/7AAD staining based flow cytometry (reference value: 1.08%); format: functional
HL-60 [11] = test: Growth inhibition of human HL60 cells after 48 hrs by MTT assay; format: functional, cell-based; conditions: HL-60, 48 h
In short: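 HL-60 human promyelocytic leukemia cells; proliferation inhibition of the cells measured and reported as IC50; values are mean ± SE of at least three independent experiments.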

HL-60 [12] = test: Growth inhibition of human HL60 cells at 40 uM after 48 hrs by MTT assay relative to control; format: functional; conditions: HL-60, 48 h, read-out: GI
HL-60 [13] = test: Growth inhibition of human HL60 cells at 10 uM after 48 hrs by MTT assay relative to control; format: functional; conditions: HL-60, 48 h, read-out: GI

Stability [4]: Stable
IC50 (HL-60 [11]): 910 nM
Structure (SMILES): C[C@H]1[C@H](C)CC[C@]2(C(=O)N3CCNCC3)CC[C@]3(C)C(=CC[C@@H]4[C@@]5(C)Cc6cn[nH]c6C(C)(C)[C@@H]5CC[C@]43C)[C@H]12
Activity (HL-60 [1]): 19.1%
Activity (HL-60 [2]): 76.5%
inhibition of growth at 20 µM (HL-60 [3]): 93.5%
inhibition of growth at 0.63 µM (HL-60 [5]): 14.7%
Activity (HL-60 [6]): 3.89%
inhibition of growth at 1.25 µM (HL-60 [7]): 66.4%
inhibition of growth at 2.5 µM (HL-60 [8]): 86%
inhibition of growth at 5 µM (HL-60 [9]): 91.6%
Activity (HL-60 [10]): 0.439%
inhibition of growth at 40 µM (HL-60 [12]): 94%
inhibition of growth at 10 µM (HL-60 [13]): 95%
